Results on 101 molecules are retold here after PubChem BioAssay AID588627 (Johns Hopkins Ion Channel Center, 2011).

Screen size: about 310,000 compounds; about 1,400 (0.45%) were called active.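 Rule for the calls: active = calcium response B-score plate-corrected fluorescence ratio at least 3 library SD, with starting fluorescence B-score inside 5 SD; inactive = the rest.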 What follows is part of a selection rich in actives, with near analogues and random picks from the rest.

Chain of Mas-related G-protein coupled receptor member X1 (Homo sapiens) (Q96LB2 whole entry, looked up): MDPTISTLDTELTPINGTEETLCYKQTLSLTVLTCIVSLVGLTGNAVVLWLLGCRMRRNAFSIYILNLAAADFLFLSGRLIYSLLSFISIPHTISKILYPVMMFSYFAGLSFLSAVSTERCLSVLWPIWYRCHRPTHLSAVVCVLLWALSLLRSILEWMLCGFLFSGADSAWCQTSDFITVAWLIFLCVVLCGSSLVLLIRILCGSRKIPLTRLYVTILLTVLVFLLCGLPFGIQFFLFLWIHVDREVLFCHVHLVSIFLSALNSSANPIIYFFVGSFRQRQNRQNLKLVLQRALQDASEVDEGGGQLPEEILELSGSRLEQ

This assay concerns the target Mas-related G-protein coupled receptor member X1 (Homo sapiens) (UniProt Q96LB2). Briefly: MrgX1 activation via calcium signaling – HEK293 cells, Fluo-4 calcium flux, primary screen (AID 588627).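 For B-score: B-score of the peak-minus-trough calcium fluorescence change over baseline.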 The conditions noted are these: Fluo-4 calcium fluorescence, agonist mode, at 10 µM; active compounds read high. The essentials: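 Test system: HEK293 cells stably expressing human MrgX1 receptor; amount: 15,000 cells per well; doses: compound delivered in addition one of three; times: overnight plating before 1 h dye loading; detection: Fluo-4 NW calcium-flux fluorescence, kinetic read; read-out basis: B-scored fluorescence response ratio; controls: positive and negative controls per plate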
A general note: Calcium flux is commonly read through the fluorescence of an indicator in the cells.
With `CC(C)(C)NC(=O)CN(C(=O)c1csnn1)c1ccccc1-c1ccccc1`, the B-score result was “inactive”. With `Cc1nnsc1C(=O)N/N=C/c1ccccc1Cl`, the B-score entry was “inactive”.

Regarding `COCCNC(=O)C(c1ccc(O)cc1)N(C(=O)CCC(=O)Nc1nccs1)c1ccc(C)cc1` (stereo unspecified), the B-score entry is “inactive”. Regarding `CCOC(=O)c1cc2cc(C)ccc2[nH]1`, the B-score result is “inactive”. As to `CNCC(O)c1ccc(O)c(O)c1` (stereo unspecified), the B-score is 46.8 (active). Consider `CCOc1ccc(/C=C/C(=O)N(CC)CC(=O)NCc2cccs2)cc1OC`, for which the B-score result is “inactive”. The same measure for `COc1ccc(OC)c(C(=O)c2coc3ccc(OC)cc23)c1`: “inactive”; for `S=c1[nH]nc(NCCc2ccccc2)s1`: “inactive”. With `Cn1c2ccccc2c2cc(/C=C(\NC(=O)c3ccccc3)C(=O)NCC(=O)O)ccc21` the figure was 52.2 (active).

Turning to `Cc1cc(C(=O)CCl)c(C)n1CC1COc2ccccc2O1` (stereo unspecified), the B-score result was “inactive”.

In the case of `Cc1ccc(NC(=O)COC(=O)C2C3CC4OC(=O)C2C4C3)cc1Cl` (stereo unspecified), the B-score entry is “inactive”. Take `C=CCO/N=C/C1=C(O)C(C(=O)OC)C(C)(C)CC1=O` (stereo unspecified): the B-score entry is “inactive”. For `O=C(NCCCN1CCN(c2ccc(F)cc2)CC1)Nc1ccc([N+](=O)[O-])cc1`, the B-score entry was “inactive”.

Regarding `CCCc1nc2c(c(=O)c3ccccc3n2C)c(=O)n1-c1cc(C)cc(C)c1`, the B-score result was “inactive”. For `CCCc1ccc(OCC(=O)NNC(=S)NC(=O)c2ccco2)cc1`, the B-score result is “inactive”. Turning to `COc1ccc(-c2nc(CN3CCN(c4ncccn4)CC3)c(C)o2)cc1C`, the B-score result is “inactive”. On to `CC(C)(C)SCCNC(=O)c1cccc([N+](=O)[O-])c1`, for which the B-score entry was “inactive”. The same measure for `COc1ccc(OCc2cn3c(C)cc(C)nc3n2)cc1`: “inactive”; for `Cc1cccc(-c2nc(Nc3ccc(O)cc3)c3ccccc3n2)c1`: “inactive”.

For `O=C(Nc1ccc(Cl)cc1)C1c2cccc[n+]2CC(=O)N1Cc1ccc2c(c1)OCO2` (stereo unspecified), the B-score result was “inactive”. With `CCC(C)c1ccccc1N1CC(C(=O)N2CCN(S(=O)(=O)c3ccc(F)cc3)CC2)CC1=O` (stereo unspecified), the B-score result is “inactive”. For the molecule `COc1ccc(C(=O)NC(=S)NC2CCCCC2)cc1`, the B-score entry was “inactive”.

As for `CCOc1ccc(C(C)C)cc1S(=O)(=O)n1nc(C)cc1C`, the B-score entry was “inactive”. For the molecule `Cc1cc(C)cc(C(=O)NC(=S)Nc2ccc3[nH]c(=O)[nH]c3c2)c1`, the B-score entry was “inactive”. As for `Cn1c(N)cc(-c2ccc(F)cc2)c(C#N)c1=O`, the B-score entry is “inactive”. As to `COC(=O)N/N=C/c1cn(CCCOc2ccc(C)cc2)c2ccccc12`, the B-score result was “inactive”. With `CCn1c(SCC(=O)Nc2ccc(C)cc2)nc2nc3c(cc2c1=O)CCCC3` the entry was “inactive”; with `Cc1ccc(C(=O)C(C)OC(=O)Cc2n[nH]c(=O)c3ccccc23)cc1C` (stereo unspecified), “inactive”. `COc1ccc(Cl)cc1C(=O)NNC(=S)NC(=O)/C=C/c1ccco1`: the B-score was 51.7 (active). In the case of `COc1ccc(-n2nc(C(=O)NCC(=O)N3CCC(C(N)=O)CC3)c3ccccc3c2=O)cc1OC`, the B-score result was “inactive”. Regarding `COc1ccc(CCNc2ncnc3c2nnn3Cc2ccccc2)cc1`, the B-score entry was “inactive”. The same measure for `COC1=C/C(=C/c2c(N)n3nc(CC(=O)N4CCOCC4)sc3nc2=O)C=CC1=O`: 34.8 (active). As for `Cc1ccc2nc(/C(C#N)=C\c3ccc(OC(=O)c4cccs4)cc3)[nH]c2c1`, the B-score entry was “inactive”. `FC(F)(F)C1CCCN(c2nsc3ccccc23)C1` (stereo unspecified): the B-score is 30.1 (active). Take `CCC1(c2ccccc2)NC(=O)N(CC(=O)c2ccc3c(c2)OCO3)C1=O` (stereo unspecified): the B-score result is “inactive”. Turning to `Cc1nc2sc(C(=O)c3ccccc3)c(N)c2c2c1CCCC2`, the B-score result was “inactive”. With `Cc1ccc(CNC(=O)c2c(-c3ccccc3)noc2C)cc1` the entry was “inactive”; with `CCC(C)c1ccc(O)c(/C=N/O)c1` (stereo unspecified), “inactive”; with `Cc1ccc(CSCC(=O)N(C)CC(=O)Nc2cccc(F)c2)cc1`, “inactive”. Turning to `Cc1ccnc(SCC(N)=O)n1`, the B-score entry was “inactive”. Turning to `Nc1ccccc1SCc1cc([N+](=O)[O-])cc2c1OCOC2`, the B-score entry is “inactive”. As for `O=C1/C(=C/c2ccc(F)cc2)SC(=S)N1NS(=O)(=O)c1ccccc1`, the B-score was 27.7 (active). Take `O=C(CN1C(=O)C2C3C=CC(C3)C2C1=O)NCC1COc2ccccc2O1` (stereo unspecified): the B-score result was “inactive”. Take `C#CCOCCOCCOCCNc1nc(N2CCN(C(=O)CCCCCCCCCCNC(=O)[C@H](CCCCN)n3cc(C)nn3)CC2)nc(N2CCN(C(=O)CCCCCCCCCCNC(=O)[C@H](CO)n3cc(CCCSC)nn3)CC2)n1`: the B-score was 29.2 (active). As for `COc1ccc(C(C[N+](=O)[O-])n2nc(C)cc2C)cc1` (stereo unspecified), the B-score is 46.1 (active). The same measure for `CSCc1nnc(NC(=O)c2ccc(S(=O)(=O)N3CCCCC3C)cc2)o1` (stereo unspecified): “inactive”. The same measure for `O=C(NC(Cc1ccccc1)C(=O)N1CCCC(C(F)(F)F)C1)c1ccccc1` (stereo unspecified): “inactive”; for `CCN(Cc1nc2ccccc2c(=O)[nH]1)Cc1cc(=O)oc2cc(C)c(C)cc12`: 34.9 (active); for `COc1ccc(CNc2ccc3c(c2)CCC3)cc1OC`: “inactive”. On to `CN(CC(O)COc1ccc(S(=O)(=O)N2CCOCC2)cc1Cl)C1CCCCC1` (stereo unspecified), for which the B-score result is “inactive”. The same measure for `CS(=O)(=O)c1sc(C(=O)NC(=S)Nc2ccc(OC(F)(F)F)cc2)c2c1C=CCC2`: “inactive”; for `C/C=C/c1ccc(OCC(=O)OCC(=O)Nc2c(C)nn(-c3ccccc3)c2C)c(OC)c1`: “inactive”. `N#Cc1cc([N+](=O)[O-])ccc1NCC1CCCO1` (stereo unspecified): the B-score entry is “inactive”. As to `CCCc1cc(=S)n2c([nH]c3ccccc32)c1C#N`, the B-score is 29.9 (active). With `Cc1[nH]n(-c2cccc(Cl)c2)c(=O)c1/C=N/n1c(C)nc2ccccc2c1=O`, the B-score result was “inactive”. Consider `COCCNC(=O)C1CCN(C(=O)C2CC(=O)N(c3ccc(C)cc3)C2)CC1` (stereo unspecified), for which the B-score entry was “inactive”. In the case of `CCCc1nc2c(c(=O)c3ccccc3n2C)c(=O)n1C1CCCCCC1`, the B-score was 63 (active). `CCOC(=O)CNC(=O)/C(=C\c1ccc(F)cc1)NC(=O)c1ccccc1`: the B-score result is “inactive”. Take `COc1ccccc1N1CC(C(=O)Nc2nnc(SCC(=O)NC(C)C)s2)CC1=O` (stereo unspecified): the B-score entry was “inactive”. The same measure for `Cc1ccc(NS(=O)(=O)c2cccs2)cc1S(=O)(=O)N1CCCCCC1`: “inactive”; for `Nc1c(C(=O)c2cccs2)sc2nsc(SCCN3CCCCC3)c12`: 53.3 (active); for `Cc1nn(CC2CC2)c(=O)n1N(C)c1ncc(C(F)(F)F)cc1Cl`: “inactive”. Turning to `COc1ccc(Cl)cc1C(=O)NNC(=S)NC1CCCC1`, the B-score entry was “inactive”.

On to `COc1ccc(N2CC(C)Cn3c2nc2c3c(=O)n(Cc3ccccc3F)c(=O)n2C)c(OC)c1` (stereo unspecified), for which the B-score result is “inactive”. Regarding `COC(=O)c1ccccc1Oc1c(F)c(F)nc(N2CCOCC2)c1F`, the B-score entry was “inactive”.

For the molecule `CCN1/C(=C\c2ccc3ccccc3[n+]2CC)Sc2cc(C)ccc21`, the B-score entry was “inactive”. The same measure for `CCCCN1C(=O)/C(=C2/C=CC=CN2C)SC1=S`: “inactive”. With `O=C(NCc1cccnc1)c1cnc2ccccc2n1` the entry was “inactive”; with `CC1CCCCN1S(=O)(=O)c1ccc(C(=O)Nc2nnc(-c3cccs3)o2)cc1` (stereo unspecified), 48.6 (active). Take `CC(=O)Nc1ccc(NC(=O)CN2C(=O)COc3ccc(S(=O)(=O)N4CCCCC4)cc32)cc1`: the B-score entry was “inactive”.

In the case of `CCn1c(CC(=O)Nc2ccccc2)nnc1SCC(=O)N1CCOCC1`, the B-score entry was “inactive”. As for `CCCc1[nH]nc2c1C(C1CC=CCC1)C(C#N)=C(N)O2` (stereo unspecified), the B-score result was “inactive”. In the case of `CC(=O)N/C(=C/c1ccc(Cl)cc1)C(=O)NCCc1c[nH]c2ccccc12`, the B-score entry was “inactive”. In the case of `Cc1nc(N)nc(SCc2ccc([N+](=O)[O-])cc2)c1N`, the B-score result is “inactive”. For `C=CCN1CN(S(=O)(=O)c2ccc(OC)cc2)c2nc3ccccc3nc21`, the B-score result was “inactive”. Turning to `O=C(CC1SCCNC1=O)Nc1ccc(Cl)c(Cl)c1` (stereo unspecified), the B-score entry was “inactive”. With `CC(=O)OC(C)C[N+](C)(C)C` (stereo unspecified), the B-score is 119 (active).

`Cn1c(Cn2nnc3ccccc32)nnc1SCC(=O)c1ccccc1F`: the B-score result is “inactive”. Consider `COc1cc(NC(=O)C2=C(C)OCCS2)c(Cl)cc1C(=O)NCCN1CCN(C)CC1`, for which the B-score entry is “inactive”. For the molecule `COc1ccc(NC(=O)CC2C(=O)NC3CCCCC3N2C(=O)c2ccc(F)cc2)cc1` (stereo unspecified), the B-score entry is “inactive”. On to `COc1ccc(C(=O)NNC(=S)NC(=O)c2ccccc2)cc1`, for which the B-score was 113 (active). In the case of `CCNc1nc(NC(C)C)nc(OCCOC(=O)c2ccccc2)n1`, the B-score result is “inactive”. As for `COC(=O)C1=C(C(=O)OC)C(c2cc([N+](=O)[O-])ccc2O)c2sc(=O)[nH]c2S1` (stereo unspecified), the B-score result was “inactive”. For the molecule `CC(C)Oc1ccc(CCC(=O)NNC(=S)NCc2ccccc2)cc1`, the B-score entry is “inactive”. On to `CCCCOc1ccc(CSC(=N)N)cc1[N+](=O)[O-]`, for which the B-score was 42.7 (active). For `O=c1c2cc(Br)ccc2nc(-c2cccc(Cl)c2)n1O`, the B-score is 67.7 (active). Turning to `Cc1nc(C)c(-c2csc(NCCc3ccccc3)n2)s1`, the B-score was 32.5 (active).

Regarding `CCCNC(=S)N1CCC(NC(=O)c2ccc(OC)cc2)CC1`, the B-score entry is “inactive”.

`O=[N+]([O-])c1ccc2c(c1)C(O)n1nc(-c3ccccc3)nc1S2` (stereo unspecified): the B-score entry is “inactive”. On to `Cc1ccc(C(=O)NNC(=O)C(C)Oc2ccc3ccccc3c2)o1` (stereo unspecified), for which the B-score result is “inactive”. On to `CN(C)Cc1ccc(F)cc1Sc1cc(Cl)ccc1Cl`, for which the B-score entry was “inactive”. For `C=CCN(C(=O)Nc1ccc2oc(C)nc2c1)c1ccccc1`, the B-score result is “inactive”. As for `CC(C)N(c1ccccc1)c1ncnc(NCCC(=O)O)c1[N+](=O)[O-]`, the B-score entry is “inactive”.

Consider `CC(C)OCCCNC(=O)c1ccc(C2SCC(=O)N2Cc2ccco2)cc1` (stereo unspecified), for which the B-score result was “inactive”.

On to `C#CCOCCOCCOCCNc1nc(N2CCN(C(=O)CCCCCCCCCCNC(=O)[C@H]([C@@H](C)CC)n3cc(CCCCN=C(N)N)nn3)CC2)nc(N2CCN(C(=O)CCCCCCCCCCNC(=O)[C@H](CO)n3cc(CCCSC)nn3)CC2)n1`, for which the B-score entry was “inactive”. Regarding `Cc1ccc(CS(=O)(=O)CCC(=O)NC2CC2)cc1`, the B-score result was “inactive”. The same measure for `C=CCNC(=S)NNC(=O)c1cc(Cl)ccc1OC`: “inactive”. In the case of `CCCCN1C(=O)/C(=C/C=C2/C=Cc3ccccc3N2CC)SC1=S`, the B-score result was “inactive”. For the molecule `O=C1C(=O)N(CC2COc3ccccc3O2)c2ccccc21` (stereo unspecified), the B-score was 56 (active). For the molecule `COc1ccc(NC2CC(=O)N(C)C2=O)cc1` (stereo unspecified), the B-score entry is “inactive”. Turning to `CC(C)(C)Nc1c(-c2cccs2)nc2ccccn12`, the B-score is 44.8 (active).
